Only some compounds are listed: those with a hit (about 2.2% of all), similar ones and a draw of the others.
FGF22 binding: binders of recombinant human FGF22 by thermal shift; SYPRO orange fluorescence; percent of sucrose octasulfate shift, DMSO zero; Q9HCT0; activity (Tm shift, normalised), % at 9.99 µM; 340,000 tested, 1.5% active;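 active means mean Tm shift, scaled 0 neutral to 100 positive control, at about 1.3% or above, every replicate too, limit read from the data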
Target sequence (Q9HCT0 whole entry, looked up): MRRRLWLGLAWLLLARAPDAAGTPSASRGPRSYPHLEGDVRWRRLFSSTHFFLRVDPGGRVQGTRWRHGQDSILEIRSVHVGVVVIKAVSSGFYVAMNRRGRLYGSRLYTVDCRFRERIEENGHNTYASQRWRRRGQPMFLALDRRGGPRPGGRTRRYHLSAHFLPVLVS
dFosB act-1: mouse delta FosB homodimer activation. activation, % at 25 µM. 340,000 tested, 0.99% active. purified delta FosB, TAMRA-CDK5 oligo fluorescence polarization; percent of positive-control signal above neutral wells. AID 493131. P13346;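 active means mean activation above about 17%, with every replicate also reaching it, limit read from the data, passing the limit was not always enough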
Target sequence (P13346 whole entry, looked up): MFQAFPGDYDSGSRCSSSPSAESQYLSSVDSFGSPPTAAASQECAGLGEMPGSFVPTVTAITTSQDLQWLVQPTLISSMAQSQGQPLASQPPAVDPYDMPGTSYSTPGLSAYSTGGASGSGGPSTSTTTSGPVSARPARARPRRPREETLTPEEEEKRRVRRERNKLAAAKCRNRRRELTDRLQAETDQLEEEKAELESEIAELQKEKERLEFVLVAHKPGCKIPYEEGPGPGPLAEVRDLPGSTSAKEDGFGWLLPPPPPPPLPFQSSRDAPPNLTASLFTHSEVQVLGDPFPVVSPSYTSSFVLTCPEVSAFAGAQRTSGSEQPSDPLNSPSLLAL
S100A4 inh HTS: S100A4-myosin IIA interaction inhibition; S100A4/TAMRA-MyoIIA peptide fluorescence polarization; inhibition, % at 10.7 µM; 360,000 tested, 0.14% active; AID 652163;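 active means mean inhibition of at least 70% across replicates, with every replicate also reaching that level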
Target sequence (P26447 whole entry, looked up): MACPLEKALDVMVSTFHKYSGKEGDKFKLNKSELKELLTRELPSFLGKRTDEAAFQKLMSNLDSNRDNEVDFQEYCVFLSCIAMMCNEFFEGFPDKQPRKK
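Test system – S100A4 monomer (human) · Compound – single-point compound testing · Schedule – 5 min incubation before reading · Probe or stimulus – TAMRA-labelled myosin IIA heavy-chain peptide probe, 5 nM · Benchmarks – neutral control DMSO, positive control TFP · Medium – Calcium-containing HEPES buffer, pH 7.2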
CFTR F508del cor: CFTR F508del correction in bronchial cells; CFBE cells, YFP halide quenching; stimulated with forskolin plus potentiator P3; % fluorescence drop versus neutral controls; activity (quench increase), % at 7.58 µM; 350,000 tested, 0.36% active;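 active means mean added fluorescence quench of at least 8% versus neutral control, with both replicates also reaching 8%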;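 further: cells transiently co-express mutant CFTR-F508del with the halide-sensitive YFP; corrector assay measuring rescue of mutant channel to the surface after 24 h compound exposure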
dFosB act-2: enhances mouse delta FosB homodimer binding to DNA; purified delta FosB, TAMRA-CDK5 oligo fluorescence polarization; normalised: neutral wells 0, positive control 100; activation, % at 24.9 µM; shares compounds with dFosB act-1; 2,400 tested, under 10 active;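 active means highest replicate activation at or above 34% and every replicate reaching that threshold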;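 further: higher polarization means more probe DNA bound by delta FosB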
A number is an active result; ! = not confirmed by another sample.

For COc1ccc(S(=O)(=O)N(C)C[C@@H]2Oc3ccc(NS(=O)(=O)c4ccc(F)cc4)cc3C(=O)N([C@H](C)CO)C[C@@H]2C)cc1 the results were FGF22 binding inactive, S100A4 inh HTS inactive and CFTR F508del cor inactive.
For Cc1ccc(C(=O)NCc2ccc3c(c2)OCO3)o1 the results were FGF22 binding inactive, dFosB act-1 inactive, S100A4 inh HTS inactive and CFTR F508del cor inactive.
`COc1ccccc1CNC(=O)C[C@H]1C[C@H]2c3cc(NS(C)(=O)=O)ccc3O[C@H]2[C@H](CO)O1` gave FGF22 binding inactive, S100A4 inh HTS inactive and CFTR F508del cor inactive.
For COc1ccc(NC(=O)CN(C)C(=O)c2cn(-c3ccccc3)nc2-c2cccs2)cc1 the results were FGF22 binding inactive, dFosB act-1 inactive, S100A4 inh HTS inactive and CFTR F508del cor inactive.
For CN(C)C(=O)[C@H]1[C@H](CO)[C@H]2Cn3c(ccc(-c4ccc(F)cc4)c3=O)[C@@H]1N2CCc1ccccc1 the results were FGF22 binding inactive, S100A4 inh HTS inactive and CFTR F508del cor inactive.
For CC(C)NC(=O)Nc1cccc2c1O[C@@H](CN(C)S(=O)(=O)c1cn(C)cn1)[C@H](C)CN([C@H](C)CO)C2=O the results were FGF22 binding inactive, S100A4 inh HTS inactive and CFTR F508del cor inactive.
Screening Nc1nonc1-n1nnc(C(=O)N/N=C/c2c(Cl)cccc2Cl)c1CSC1=NCCS1 returned FGF22 binding inactive, dFosB act-1 26.6, S100A4 inh HTS inactive, CFTR F508del cor inactive and dFosB act-2 inactive.
`Cc1ccc(NC(=O)Cn2nnc(C(=O)Nc3ccc(F)c(Cl)c3)c2N)cc1` gave FGF22 binding inactive, dFosB act-1 inconclusive, S100A4 inh HTS inactive and CFTR F508del cor inactive.
Screening C[C@@H]1CN([C@H](C)CO)C(=O)c2cc(NS(=O)(=O)c3ccc(Cl)cc3)ccc2O[C@@H](C)CCCCO[C@@H]1CN(C)C(=O)NC1CCCCC1 returned FGF22 binding inactive, S100A4 inh HTS inactive and CFTR F508del cor inactive.
O=C(C[C@H]1CC[C@H]2[C@@H](COC[C@@H](O)CN2S(=O)(=O)c2ccccc2Cl)O1)N1CCC(Cc2ccccc2)CC1 was read as FGF22 binding inactive, S100A4 inh HTS inconclusive and CFTR F508del cor inactive.
`CC(=O)Nc1ccc(NC(=O)c2ccc(N(Cc3ccccc3C)S(C)(=O)=O)cc2)cc1` gave dFosB act-1 20, S100A4 inh HTS inactive, CFTR F508del cor inactive and dFosB act-2 inactive.
Screening O=C(C[C@H]1CC[C@@H]2[C@H](COC[C@@H](O)CN2S(=O)(=O)c2cccc(F)c2)O1)NCCCN1CCOCC1 returned FGF22 binding inactive, S100A4 inh HTS inactive and CFTR F508del cor inactive.
For CC(=O)c1ccc(Nc2nc(NCCO)nc(OC(C(F)(F)F)C(F)(F)F)n2)cc1 the results were dFosB act-1 inactive.
CN(C(=O)COC(=O)/C=C/c1ccc2ccccc2n1)c1c(N)n(Cc2ccccc2)c(=O)[nH]c1=O was read as FGF22 binding inactive, dFosB act-1 23.4, S100A4 inh HTS inactive, CFTR F508del cor inactive and dFosB act-2 inactive.
For CC1Nc2ncnc(N3CCc4ccccc4C3)c2N(Cc2ccc(Cl)cc2)C1=O (configuration not stated) the results were dFosB act-1 inconclusive and S100A4 inh HTS inactive.
For C[C@H](NC(=O)C[C@H]1C=C[C@@H](NC(=O)C2CCC2)[C@H](CO)O1)c1ccccc1 the results were FGF22 binding inactive, S100A4 inh HTS inactive and CFTR F508del cor inactive.
CCOc1ccc(-c2nnn(CC(=O)NCc3ccc(F)cc3)n2)cc1OCC was read as FGF22 binding inactive, dFosB act-1 41.2, S100A4 inh HTS inactive, CFTR F508del cor inactive and dFosB act-2 inactive.
Screening CN(C)C(=O)C[C@H]1CC[C@H]2[C@@H](COC[C@@H](O)CN2CC2CC2)O1 returned S100A4 inh HTS inactive and CFTR F508del cor inactive.
`NC(=S)N/N=C/c1coc2cc(Br)ccc2c1=O` gave FGF22 binding inactive, dFosB act-1 24, S100A4 inh HTS inactive, CFTR F508del cor inactive and dFosB act-2 inactive.
`COc1ccc(C(=O)Nc2ccccc2C(=O)NC(Cc2ccc(O)cc2)C(=O)NNC(=O)c2ccccc2Cl)cc1` (configuration not stated) gave dFosB act-1 42.2 and dFosB act-2 inactive.
CCOc1ccc(NC(=O)/C=C/c2ccc(OC)cc2)c([N+](=O)[O-])c1 was read as dFosB act-1 inactive.
For CN(C)CCN(C(=O)c1ccco1)c1nc2cc3c(cc2s1)OCCO3 the results were FGF22 binding inactive, dFosB act-1 30, S100A4 inh HTS inactive, CFTR F508del cor inactive and dFosB act-2 inactive.
For CCCCn1c(SCC(=O)c2ccc(OCC)cc2)nc2cc(S(N)(=O)=O)ccc21 the results were dFosB act-1 inactive.
`O=C(/C=C/c1cccs1)Nc1cccc(NC(=O)/C=C/c2cccs2)n1` gave FGF22 binding inactive, dFosB act-1 21, S100A4 inh HTS inactive and dFosB act-2 inactive.
For Cc1ccc(CNC(=O)CSc2nnc3c(n2)[nH]c2ccccc23)cc1 the results were FGF22 binding inactive, dFosB act-1 28.2, S100A4 inh HTS inactive, CFTR F508del cor inactive and dFosB act-2 inactive.
CCC(=O)Nc1ccc(Cl)c(NC(=S)NC(=O)COc2ccc(Cl)cc2)c1 was read as dFosB act-1 55 and dFosB act-2 inactive.
`COC(=O)c1ccc(C(=O)Nc2ccc3c(c2)C(=O)NC3=O)cc1` gave FGF22 binding inactive, dFosB act-1 86, S100A4 inh HTS inactive, CFTR F508del cor inactive and dFosB act-2 inactive.
S=c1[nH]nc(-c2cc(-c3ccccc3)n[nH]2)n1/N=C/C=C/c1ccccc1 was read as FGF22 binding inactive, dFosB act-1 41, S100A4 inh HTS inactive, CFTR F508del cor inactive and dFosB act-2 inactive.
CC=Cc1ccc2n(c1=O)C[C@@H]1[C@@H](CO)[C@H](C(=O)NCCc3cn(C)cn3)[C@H]2N1C(=O)C1CCCC1 (mixture of isomers) was read as FGF22 binding inactive, S100A4 inh HTS inactive and CFTR F508del cor inactive.
Screening O=C(Cn1c(=O)oc2ccccc21)Nc1ccc(S(=O)(=O)N2CCCCC2)cc1 returned dFosB act-1 60 and dFosB act-2 inactive.
C[C@@H]1CN([C@H](C)CO)C(=O)c2cc(NC(=O)Nc3ccc(F)cc3)ccc2O[C@@H](C)CCCCO[C@@H]1CN(C)S(=O)(=O)c1ccc(Cl)cc1 was read as FGF22 binding inactive, S100A4 inh HTS inactive and CFTR F508del cor inactive.
Screening O=C(COC(=O)CNS(=O)(=O)/C=C/c1ccccc1)Nc1cccc2ccccc12 returned dFosB act-1 27 and dFosB act-2 inactive.
Screening O=C(COC(=O)CSc1nnc(-c2ccc(Cl)cc2)o1)NCc1ccc2c(c1)OCO2 returned dFosB act-1 24 and dFosB act-2 inactive.
For COc1ccc(-c2cn(CC[C@H]3CC[C@@H](NC(=O)Nc4ccc(F)cc4)[C@H](CO)O3)nn2)cc1 the results were S100A4 inh HTS inactive and CFTR F508del cor inactive.

Screens: PubChem BioAssay, Broad Institute
